Shown are actives, neighbours in structure and some others; about 1% of the full set was active somewhere.
Bfl-1 A1 inh = inhibitors of the anti-apoptotic protein A1, read as caspase activation | AID 2462 | MEF A1-2A-BIM cells, Caspase-Glo 3/7 luminescence, 3 h; percent of clofoctol response, vehicle zero | caspase activation, % (no concentration beside the values) | 0.066% of 330,000 active;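 active = over half of replicate activation scores above 10%, or exactly half above 10 with the replicate mean above 10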
NALP3 yeast inh = inhibitors of NALP3 inflammasome in yeast | AID 2825 | Yeast reconstituted NLRP3/ASC/caspase-1, beta-gal luminescence, 24 h | 0.39% of 330,000 active | inhibition, % at 10 µM;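 active = inhibition of 50% or more; inactive = inhibition below 50%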;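 note: plate controls were induced DMSO wells for no effect and uninduced yeast grown without galactose for full effect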
T cell HTS = T cell immune modulation candidate; 2C CD8+ T cell-vesicle binding, flow cytometry; hits give low values; response (vesicle binding), % at 7 µM; 0.068% of 330,000 active; AID 2052;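 active = response, share of CD8 T cells binding vesicles, and their 90th percentile fluorescence all below set limits, cut at about 80% in these data, passing the limit was not always enough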;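 note: values below 100% mean blocked vesicle binding to the CD8+ T cells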
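Assay system – 2C mouse CD8+ T cells · Also added – QL9-loaded Drosophila micro-vesicles · Timing – Cell–vesicle co-incubation 1.5 h at 37 °C, staining 20 min on ice · Signal – flow cytometry of vesicle-bound cells · Measure – percent CD8+ FL2 mean versus row control · Controls – Peptide-free naked vesicles (low) and QL9 vesicles with 0.7% DMSO vehicle (high)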
NALP1 inh = blocks the NALP1 inflammasome reconstituted in yeast; S. cerevisiae NALP1/ASC/caspase-1 growth, X-gal OD620, 72 h; inhibition, % at 10 µM; 0.61% of 280,000 active; in the data active = inhibition mostly above about 24%, no sharp cut-off; inactive = mostly below about 32%
NALP3 yeast conf = confirmation of NALP3 inhibitors in yeast; shares compounds with NALP3 yeast inh; yeast expressing human NALP3, luminescence; inhibition, % at 10 µM; 81% of 1,300 active; AID 435006; in the data active = inhibition above about 48%
Casp1-ASC yeast = active in yeast caspase-1-ASC counter-screen for NALP3 inhibitors; shares compounds with NALP3 yeast inh; yeast expressing Caspase-1-ASC, luminescence counter screen; AID 488784; inhibition, % at 10 µM; 66% of 1,000 active
NALP3 retest = yeast NALP3 inhibition, confirmed on retest | 53% of 1,000 active | yeast expressing human NALP3, luminescence read-out | shares compounds with NALP3 yeast inh | inhibition, % at 10 µM | AID 488794
* marks the source's active call; other numbers are inactive results; i = inactive; ? = inconclusive; . = no result given. Cut-off read from the data, not from the text of the source, unless noted: active = inhibition above about 50%; inactive = the rest.

SMILES	Bfl-1 A1 inh	NALP3 yeast inh	T cell HTS	NALP1 inh	NALP3 yeast conf	Casp1-ASC yeast	NALP3 retest
COc1cc(NC(=O)CCN2CCN(C/C=C/c3ccccc3)CC2)cc(OC)c1	1	14	152	7	.	.	.
COc1ccc(C)cc1-n1nnnc1SCC1CCCCO1 (stereo not given)	0	53*	469	-1	34	.	.
O=S1(=O)C=C(Sc2nc3ccccc3s2)c2ccccc21	?	62*	158	12	64*	86*	59*
O=[N+]([O-])c1ccc(N2CCc3ccccc3C2)cc1	1	40	.	6	.	.	.
O=C(c1ccccc1)c1cccc(C(=O)c2ccccc2)c1	-1	56*	559	.	58*	54*	51*
COc1ccc(C(O)C(CN2CCOCC2)c2ccccc2)cc1F (stereo not given)	0	14	389	17	.	.	.
CSc1ncc(C(=O)Nc2ccccc2)cn1	-1	59*	623	11	72*	57*	55*
N#C/C(=N\Nc1ccc(Cl)c(Cl)c1)C(=O)C1CC1	-7	62*	258	.	87*	.	.
N#Cc1nc(COc2ccc(F)cc2)oc1N1CCCC1	1	68*	280	17	40	65*	54*
Cc1noc(C)c1CN1C(=O)c2ccccc2C1=O	1	8	298	-6	.	.	.
COc1cccc(CN2CCNC(=O)C2CC(=O)NCCCN2CCCC2=O)c1 (stereo not given)	0	6	292	36	.	.	.
Cc1ccc(N/N=C(\C#N)C(N)=S)cc1C	-2	67*	279	11	56*	42	41
COc1ccc(Cn2nnnc2CN2CCc3ccccc3C2)cc1	-1	14	334	27*	.	.	.
O=C(c1ccc(Cl)c(S(=O)(=O)N2CCOCC2)c1)N1CCN(c2ccccc2)CC1	1	3	0	6	.	.	.
Cc1ccc(NC(=O)Nc2cccc([N+](=O)[O-])c2)cc1F	0	27	244	30	.	.	.
C=CC[C@]12CCc3sccc3C1N(c1ccc(C(=O)OCC)cc1)C2=O (stereo not given in full)	-2	5	497	.	.	.	.
COc1cc(CN2CCc3ccccc3C2)ccc1O	33*	15	135	12	.	.	.
Cc1sc(N)nc1-c1ccccc1	1	0	70	-12	.	.	.
CCOC(=O)CNC(=O)Cn1cnc2c(oc3ccccc32)c1=O	1	-1	378	26	.	.	.
COc1cc(S(=O)(=O)N2CCCC2)c(C)cc1C	1	60*	206	20	77*	58*	43
C=C1/C=C(\C)[C@](C)(O)C[C@H](O)CC(=O)[C@H](O)[C@@H](O)[C@H](C)C[C@H](C)OC(=O)/C(C)=C/CC/C=C/[C@@H]2O[C@H]2C[C@H](C)C1	15*	83*	754	.	89*	.	.
Cc1nn(CC(=O)NCCc2ccc(Cl)cc2)c(=O)c2cccn12	-1	0	491	9	.	.	.
COc1ccc(OCC(=O)NCCC2=CCCCC2)c([N+](=O)[O-])c1	0	37	186	-5	.	.	.
COc1ccc(/C=C/C(=O)NCCSCc2ccco2)cc1OC	0	10	300	39*	.	.	.
c1ccc(-c2nc(Sc3ncnc4c3cnn4-c3ccccc3)n[nH]2)cc1	-2	50	300	4	69*	.	.
SMILES	Bfl-1 A1 inh	NALP3 yeast inh	T cell HTS	NALP1 inh	NALP3 yeast conf	Casp1-ASC yeast	NALP3 retest
CCS(=O)(=O)c1ccc2oc(Nc3ccc(OC)cc3)nc2c1	-1	-116	898	-12	-16	.	.
Cc1oc(-c2ccc(Cl)cc2)nc1CN1CCCC(C(=O)NC2CC2)C1 (stereo not given)	-1	5	i	11	.	.	.
O=C(N/N=C/C(Cl)=C\c1ccccc1)c1ccco1	-5	59*	687	4	61*	74*	56*
Cc1nc2cc(NC(=O)c3ccc(Br)s3)ccc2s1	2	51*	333	9	69*	44	41
N=c1n(CC(=O)c2ccc([N+](=O)[O-])cc2)c2ccccc2n1Cc1ccccc1	0	10	342	26	.	.	.
COc1ccc(S(=O)(=O)N(C)C)cc1NC(=O)Cc1ccc(S(=O)(=O)N2CCOCC2)s1	.	9	.	.	.	.	.
Cc1ccc2c(c1)C(=O)N1[C@H]3c4ccccc4OC[C@@H]3[C@H](c3ccccc3)[C@]1(C)C(=O)N2	0	70*	176	.	83*	84*	73*
CCn1c(CNC(C)=O)nnc1SCC(=O)c1ccc(Br)cc1	0	3	517	-3	.	.	.
Cc1cccc(N2C(=O)CC(Cn3nc(C)cc3C)C2=O)c1 (stereo not given)	-1	9	212	.	.	.	.
